{"source": "ChEMBL document CHEMBL3351343", "about": "“Synthesis and biological evaluation of novel sigma-1 receptor antagonists based on pyrimidine scaffold as agents for treating neuropathic pain” (J Med Chem, 2014)", "key": {"[1]": {"target": "Norepinephrine transporter (Rattus norvegicus) (UniProt Q9WTR4)", "sequence (Q9WTR4 as listed by the source)": "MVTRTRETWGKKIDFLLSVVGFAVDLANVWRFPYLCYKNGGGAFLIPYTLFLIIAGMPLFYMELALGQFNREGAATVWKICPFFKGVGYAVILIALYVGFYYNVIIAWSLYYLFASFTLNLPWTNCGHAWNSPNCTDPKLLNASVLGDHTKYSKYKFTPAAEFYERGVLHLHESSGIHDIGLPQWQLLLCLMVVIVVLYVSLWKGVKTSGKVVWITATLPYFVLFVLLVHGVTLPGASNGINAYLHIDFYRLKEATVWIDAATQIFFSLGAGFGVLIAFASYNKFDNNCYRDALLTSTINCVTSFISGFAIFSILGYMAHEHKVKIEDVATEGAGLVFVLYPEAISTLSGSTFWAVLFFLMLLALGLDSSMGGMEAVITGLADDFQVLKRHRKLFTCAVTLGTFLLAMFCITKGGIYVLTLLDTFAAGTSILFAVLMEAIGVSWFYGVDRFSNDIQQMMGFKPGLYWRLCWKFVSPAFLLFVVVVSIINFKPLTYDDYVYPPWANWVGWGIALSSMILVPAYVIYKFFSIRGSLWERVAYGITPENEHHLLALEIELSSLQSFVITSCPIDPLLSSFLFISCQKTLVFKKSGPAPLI", "experiment": "Displacement of [N-methyl-3H]-nisoxetine from rat hippocampal membrane Noradrenaline transporter at 1 uM after 8 hrs by liquid scintillation counting analysis", "assay_type": "tissue-based", "conditions": "Hippocampus"}, "Rattus norvegicus [2]": {"tested_on": "Rattus norvegicus", "experiment": "Cmax in Sprague-Dawley rat at 16 mg/kg, iv by HPLC/MS/MS analysis", "assay_type": "ADME, organism-based", "parameters": "dose 16 mg/kg, route intravenous", "conditions": "in vivo", "outline": "(§1)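 Sprague-Dawley rats (250 ± 5.0 g), n = 8/group, dosed iv via lateral tail vein at 16 mg/kg in 100% saline or by oral gavage at 320 mg/kg as suspension in 0.5% methylcellulose. Serial tail-vein blood into heparinized tubes at 30 min, 1, 2, 3, 4, 5, 6, 7 and 24 h. Plasma treated by acetonitrile protein precipitation, then HPLC/MS on C18 column, 40 °C.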"}, "[3]": {"target": "Mu-type opioid receptor (Homo sapiens) (UniProt P35372)", "sequence (P35372 whole entry)": "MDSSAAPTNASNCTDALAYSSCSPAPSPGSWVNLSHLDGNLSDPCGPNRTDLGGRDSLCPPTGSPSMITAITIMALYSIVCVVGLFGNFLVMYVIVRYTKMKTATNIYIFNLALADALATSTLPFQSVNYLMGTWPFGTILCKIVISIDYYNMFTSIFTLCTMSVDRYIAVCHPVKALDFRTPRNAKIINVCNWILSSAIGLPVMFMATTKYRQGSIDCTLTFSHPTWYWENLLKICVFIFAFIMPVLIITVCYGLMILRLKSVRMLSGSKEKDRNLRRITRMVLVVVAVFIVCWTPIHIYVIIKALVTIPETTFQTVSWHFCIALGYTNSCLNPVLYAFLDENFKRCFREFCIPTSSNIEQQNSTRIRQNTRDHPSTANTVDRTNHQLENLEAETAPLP", "experiment": "Displacement of [3H]-diprenorphine from human mu-opioid receptor at 1 uM after 150 mins by liquid scintillation counting analysis"}, "[4]": {"target": "Cannabinoid receptor 1 (Homo sapiens) (UniProt P21554)", "sequence (P21554 whole entry)": "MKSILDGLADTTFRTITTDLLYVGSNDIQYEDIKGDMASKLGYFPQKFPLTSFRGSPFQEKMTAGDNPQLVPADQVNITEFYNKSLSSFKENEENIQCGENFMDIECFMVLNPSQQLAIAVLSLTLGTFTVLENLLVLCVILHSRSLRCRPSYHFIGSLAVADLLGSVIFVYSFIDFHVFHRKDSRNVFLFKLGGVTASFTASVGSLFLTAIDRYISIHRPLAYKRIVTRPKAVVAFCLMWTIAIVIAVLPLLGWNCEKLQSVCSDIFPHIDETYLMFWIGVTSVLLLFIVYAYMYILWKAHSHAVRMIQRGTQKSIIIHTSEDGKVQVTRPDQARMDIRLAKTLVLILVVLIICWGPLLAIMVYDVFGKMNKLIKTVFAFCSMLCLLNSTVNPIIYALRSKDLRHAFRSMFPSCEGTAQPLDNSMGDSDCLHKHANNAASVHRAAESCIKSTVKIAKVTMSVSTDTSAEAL", "experiment": "Displacement of [3H]-CP-55940 from human CB1 receptor expressed in CHO cells at 1 uM after 90 mins by liquid scintillation counting analysis", "assay_type": "cell-based"}, "Mus musculus": {"tested_on": "Mus musculus", "experiment": "Antinociceptive activity in Kun Ming mouse pain model assessed as reduction in licking and biting time during phase-1 at 80 mg/kg, ip administered 15 mins prior to formalin challenge relative to vehicle-treated control", "assay_type": "functional", "conditions": "route intraperitoneal", "outline": "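Kun Ming mice (20 ± 2.0 g), 10–12 per group, given vehicle (30% PEG 400) or drug ip at 10 mL/kg 15 min before intraplantar formalin. Time spent licking or biting the injected paw scored at 0–5 min (phase I) and 15–45 min (phase II). Effect (%) = (LTV − LTD)/LTV × 100.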"}, "[5]": {"target": "Cannabinoid receptor 2 (Homo sapiens) (UniProt P34972)", "sequence (P34972 whole entry)": "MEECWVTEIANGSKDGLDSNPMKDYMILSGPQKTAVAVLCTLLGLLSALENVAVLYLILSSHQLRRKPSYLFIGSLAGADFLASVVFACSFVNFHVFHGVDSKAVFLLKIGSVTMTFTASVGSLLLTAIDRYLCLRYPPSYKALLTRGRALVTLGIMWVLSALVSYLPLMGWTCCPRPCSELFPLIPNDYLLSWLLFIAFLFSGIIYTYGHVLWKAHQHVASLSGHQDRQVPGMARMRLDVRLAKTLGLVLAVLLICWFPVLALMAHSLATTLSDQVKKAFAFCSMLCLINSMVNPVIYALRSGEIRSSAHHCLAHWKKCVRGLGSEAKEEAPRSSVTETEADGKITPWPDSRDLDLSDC", "experiment": "Displacement of [3H]-CP-55940 from human CB2 receptor expressed in HEK cells at 1 uM after 90 mins by liquid scintillation counting analysis", "assay_type": "cell-based", "conditions": "HEK293"}, "[6]": {"experiment": "Half life in Sprague-Dawley rat at 16 mg/kg, iv by HPLC/MS/MS analysis", "conditions": "in vivo"}, "[7]": {"target": "Histamine H1 receptor (Cavia porcellus) (UniProt P31389)", "sequence (P31389 whole entry)": "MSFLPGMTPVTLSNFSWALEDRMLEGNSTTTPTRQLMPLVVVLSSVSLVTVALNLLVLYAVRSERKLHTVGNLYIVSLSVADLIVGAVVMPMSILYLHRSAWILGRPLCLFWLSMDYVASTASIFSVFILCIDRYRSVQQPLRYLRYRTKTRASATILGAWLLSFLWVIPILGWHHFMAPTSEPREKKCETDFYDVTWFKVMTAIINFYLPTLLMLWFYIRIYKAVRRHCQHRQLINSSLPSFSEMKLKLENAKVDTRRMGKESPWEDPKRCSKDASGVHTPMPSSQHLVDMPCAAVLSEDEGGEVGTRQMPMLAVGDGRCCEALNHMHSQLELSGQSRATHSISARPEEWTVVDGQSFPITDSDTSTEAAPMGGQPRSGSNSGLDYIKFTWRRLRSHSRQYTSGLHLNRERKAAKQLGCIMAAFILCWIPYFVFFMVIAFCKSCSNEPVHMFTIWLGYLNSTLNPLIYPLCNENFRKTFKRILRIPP", "experiment": "Displacement of [3H]-mepyramine from guinea pig cerebellum histamine H1 receptor at 1 uM after 60 mins by liquid scintillation counting analysis"}, "[8]": {"experiment": "Half life in Sprague-Dawley rat at 320 mg/kg, po by HPLC/MS/MS analysis", "assay_type": "ADME, organism-based", "parameters": "dose 320 mg/kg, route oral", "conditions": "in vivo", "outline": "as §1"}, "Rattus norvegicus [9]": {"tested_on": "Rattus norvegicus", "experiment": "Antineuropathic pain activity in po dosed Sprague-Dawley rat chronic constriction injury model assessed as inhibition of mechanical allodynia measured on day 15 relative to sham-treated control", "assay_type": "functional", "outline": "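Sprague-Dawley rats, sciatic nerve chronic constriction injury (four loose 4-0 silk ligatures, chloral hydrate anaesthesia); sham has nerve exposed without ligation. Model confirmed on day 14. Oral dosing in 0.5% methylcellulose, 10 mL/kg, twice daily on days 15–18. Read after first dose (day 15) and last dose (day 18). Von Frey withdrawal threshold and radiant-heat plantar withdrawal latency (30 s cutoff), each paw sampled four times and averaged; 10 rats/group.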"}, "[10]": {"target": "Transient receptor potential cation channel subfamily V member 1 (Homo sapiens) (UniProt Q8NER1)", "sequence (Q8NER1 whole entry)": "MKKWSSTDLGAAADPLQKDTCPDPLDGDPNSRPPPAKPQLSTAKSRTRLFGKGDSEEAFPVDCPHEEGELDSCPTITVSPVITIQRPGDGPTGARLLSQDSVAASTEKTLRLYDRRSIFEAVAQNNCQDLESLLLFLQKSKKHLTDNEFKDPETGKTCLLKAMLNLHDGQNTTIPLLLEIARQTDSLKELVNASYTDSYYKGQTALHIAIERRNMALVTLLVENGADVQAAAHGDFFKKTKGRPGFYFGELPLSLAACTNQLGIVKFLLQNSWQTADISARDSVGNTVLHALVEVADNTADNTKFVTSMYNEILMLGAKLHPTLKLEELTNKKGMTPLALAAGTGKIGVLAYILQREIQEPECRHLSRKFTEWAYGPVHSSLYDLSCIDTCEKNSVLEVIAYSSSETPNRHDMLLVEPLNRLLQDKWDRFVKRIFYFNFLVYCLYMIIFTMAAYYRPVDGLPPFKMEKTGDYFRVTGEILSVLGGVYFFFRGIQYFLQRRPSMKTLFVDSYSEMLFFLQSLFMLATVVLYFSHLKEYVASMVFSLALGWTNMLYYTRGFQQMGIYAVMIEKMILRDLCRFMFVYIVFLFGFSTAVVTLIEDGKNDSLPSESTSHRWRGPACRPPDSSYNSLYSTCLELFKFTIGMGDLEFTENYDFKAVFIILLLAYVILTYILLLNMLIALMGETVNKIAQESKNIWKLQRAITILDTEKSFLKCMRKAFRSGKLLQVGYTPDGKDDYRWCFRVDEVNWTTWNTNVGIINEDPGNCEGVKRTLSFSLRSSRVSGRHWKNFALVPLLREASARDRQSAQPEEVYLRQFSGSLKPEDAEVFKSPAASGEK", "experiment": "Inhibition of from human TRPV-1 channel expressed in HEK293 cells at 1 uM after 5 mins by electrophysiological analysis", "assay_type": "cell-based"}, "[11]": {"experiment": "AUC (0 to infinity) in Sprague-Dawley rat at 16 mg/kg, iv by HPLC/MS/MS analysis", "conditions": "plasma"}}}
{"compound": "Cc1nc(-c2ccc(Cl)cc2)nc(OCCCN2CCCCC2)c1Cl", "values": [{"measurement": "inhibition", "setting": "[1]", "result": "< 50", "unit": "%"}, {"measurement": "Cmax", "setting": "Rattus norvegicus [2]", "result": 7260, "unit": "ng/mL"}, {"measurement": "inhibition", "setting": "[3]", "result": "< 50", "unit": "%"}, {"measurement": "inhibition", "setting": "[4]", "result": "< 50", "unit": "%"}, {"measurement": "Time", "setting": "Mus musculus", "result": 12.65, "unit": "s"}, {"measurement": "inhibition", "setting": "[5]", "result": "< 50", "unit": "%"}, {"measurement": "half-life", "setting": "[6]", "result": 10.6, "unit": "h"}, {"measurement": "inhibition", "setting": "[7]", "result": "< 50", "unit": "%"}, {"measurement": "half-life", "setting": "[8]", "result": 3.81, "unit": "h"}, {"measurement": "inhibition", "setting": "Rattus norvegicus [9]", "result": "Dose-dependent effect"}, {"measurement": "ED50", "setting": "Rattus norvegicus [9]; 360 h", "result": 58.2, "unit": "mg/kg"}, {"measurement": "inhibition", "setting": "[10]", "result": "< 50", "unit": "%"}, {"measurement": "AUC(0-inf)", "setting": "[11]", "result": 3690, "unit": "ng·h/mL"}]}
